# Measured values reported in ChEMBL document CHEMBL3421621, “SAR Studies of Diphenyl Cationic Trypanocides: Superior Activity of Phosphonium over Ammonium Salts” (ACS Med Chem Lett, 2015).
# Experiments:
# [1] = tested on: Trypanosoma brucei brucei; experiment: Antitrypanosomal activity against AT1 knock out Trypanosoma brucei brucei assessed as cell viability after 48 hrs by alamar blue assay; assay type: functional, organism-based
# Method in brief: (§1)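 Alamar blue viability assay run in parallel on T. b. brucei s427 wild type trypomastigotes, the TbAT1-KO strain (no functional P2 transporter) and the B48 strain (derived from TbAT1-KO, nonfunctional HAPT). EC50 values are the mean of three experiments ± SEM. Resistance factor is the EC50 against each resistant strain relative to wild type.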
# [2] = tested on: Trypanosoma brucei brucei; experiment: Antitrypanosomal activity against Trypanosoma brucei brucei B48 with nonfunctional high affinity pentamidine transporter assessed as cell viability after 48 hrs by alamar blue assay; assay type: functional, organism-based; settings: B48, 48 h; method in brief: as §1
# [3] = tested on: Trypanosoma brucei brucei; experiment: Antitrypanosomal activity against wild type Trypanosoma brucei brucei s427 trypomastigotes assessed as cell viability after 48 hrs by alamar blue assay; assay type: functional, organism-based; settings: s427, 48 h; method in brief: as §1
# [4] = Cytotoxicity against HEK293 cells after 16 hrs by alamar blue assay; assay type: cell-based; settings: human
# [5] = tested on: Trypanosoma brucei brucei; experiment: Resistance factor, ratio of EC50 for Trypanosoma brucei brucei B48 to EC50 for wild type Trypanosoma brucei brucei s427 trypomastigotes; assay type: functional
# Method in brief: (§2)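 AlamarBlue-based viability assay run in parallel on wild-type T. b. brucei s427 trypomastigotes and two resistant strains. TbAT1-KO lacks a functional P2 transporter and is diminazene-resistant. B48 is derived from TbAT1-KO and also lacks a functional high-affinity pentamidine transporter (HAPT). EC50 values are means of three experiments ± SEM. Each resistant-strain EC50 is divided by the wild-type EC50.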
# [6] = Selectivity index, ratio of CC50 for HEK293 cells to EC50 for wild type Trypanosoma brucei brucei s427 trypomastigotes; assay type: toxicity, cell-based; settings: human; read-out: Ratio CC50/EC50
# Method in brief: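 Selectivity index = CC50 for HEK cells divided by EC50 against T. b. brucei s427 wild type.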
# [7] = tested on: Trypanosoma brucei brucei; experiment: Resistance factor, ratio of EC50 for AT1 knock out Trypanosoma brucei brucei to EC50 for wild type Trypanosoma brucei brucei s427 trypomastigotes; assay type: functional; method in brief: as §2
SMILES,EC50 [1] [µM],EC50 [2] [µM],EC50 [3] [µM],CC50 at 16 h [4] [µM],Ratio EC50 [5],selectivity ratio [6],Ratio EC50 [7]
CC[N+](CC)(CC)Cc1ccc(Oc2ccc(C[N+](CC)(CC)CC)cc2)cc1,> 100,> 100,> 100,–,–,–,–
CCCC[N+](CCCC)(CCCC)Cc1ccc(Oc2ccc(C[N+](CCCC)(CCCC)CCCC)cc2)cc1.[Br-].[Br-],3.98,3,2.8,> 300,1.1,> 100,1.4
CCCCCC[N+](CCCCCC)(CCCCCC)Cc1ccc(Oc2ccc(C[N+](CCCCCC)(CCCCCC)CCCCCC)cc2)cc1.[Br-].[Br-],0.08,0.065,0.102,21.8,0.6,213,0.8
[Br-].[Br-].c1cc[n+](Cc2ccc(Oc3ccc(C[n+]4ccccc4)cc3)cc2)cc1,> 100,72,85,–,0.8,–,–
[Br-].[Br-].c1ccc2c(c1)ccc[n+]2Cc1ccc(Oc2ccc(C[n+]3cccc4ccccc43)cc2)cc1,10.2,9.7,11,> 300,0.9,> 27,0.9
CC[N+](CC)(CC)Cc1ccc(C(=O)c2ccc(C[N+](CC)(CC)CC)cc2)cc1,> 100,> 100,> 100,–,–,–,–
CCCC[N+](CCCC)(CCCC)Cc1ccc(C(=O)c2ccc(C[N+](CCCC)(CCCC)CCCC)cc2)cc1.[Br-].[Br-],16.7,14.1,11.5,> 300,1.2,> 26,1.4
O=C(c1ccc(C[n+]2ccccc2)cc1)c1ccc(C[n+]2ccccc2)cc1,> 100,> 100,> 100,–,–,–,–
O=C(c1ccc(C[n+]2cccc3ccccc32)cc1)c1ccc(C[n+]2cccc3ccccc32)cc1.[Br-].[Br-],35.2,30.9,45.4,> 300,0.7,> 6,0.8
CCCC[N+](CCCC)(CCCC)Cc1ccc(C(=O)c2ccccc2)cc1.[Br-],4.1,4.5,4.6,> 300,1,> 65,0.9
CCCCCC[N+](CCCCCC)(CCCCCC)Cc1ccc(C(=O)c2ccccc2)cc1.[Br-],0.018,0.014,0.023,15.4,0.6,668,0.8
O=C(c1ccccc1)c1ccc(C[n+]2ccccc2)cc1,> 100,> 100,> 100,–,–,–,–
O=C(c1ccccc1)c1ccc(C[n+]2cccc3ccccc32)cc1,68.5,81.5,> 100,–,–,–,–
Cl.O=C(c1ccccc1)c1ccc(CN(Cc2ccccc2)Cc2ccccc2)cc1,10,8.3,11,> 300,0.7,> 27,0.9
N=C(N)c1ccc(/N=N/Nc2ccc(C(=N)N)cc2)cc1 [DIMINAZENE],0.738,–,0.323,–,3.1,–,2.3
N=C(N)c1ccc(OCCCCCOc2ccc(C(=N)N)cc2)cc1 [PENTAMIDINE],0.006,0.329,0.01,–,32.9,–,0.6
